Data reported in ChEMBL document CHEMBL2046328, “Structure-based design of rhodanine-based acylsulfonamide derivatives as antagonists of the anti-apoptotic Bcl-2 protein” (Bioorg Med Chem, 2012).
≈ marks a conversion by molar mass, not a printed value.

Key:
[1] = Inhibition of FAM-Bak-BH3 binding to human N-terminal His6-tagged Bcl2 isoform 2 after 4 hrs by fluorescence polarization assay
[2] = test system: PC-3; assay: Antiproliferative activity against human PC3 cells after 48 hrs by MTT assay; type: functional, cell-based; conditions: PC-3, 48 h
Method in brief: (§1)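 Cells were seeded at 7×10^3 per well and grown 24 h, then exposed to compounds for 48 h. MTT was added for 6 h, followed by 10% SDS in 0.01 N HCl for 4 h at 37 °C, and absorbance was read at 570 nm. Survival is expressed relative to untreated cells. IC50 came from 6-well replicates in at least two independent experiments.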

[3] = Antiproliferative activity against mouse B16/F10 cells after 48 hrs by MTT assay; type: functional, cell-based; conditions: B16-F10, 48 h; method in brief: as §1
[4] = test system: HepG2; assay: Antiproliferative activity against human HepG2 cells after 48 hrs by MTT assay; type: functional, cell-based; conditions: HepG2, 48 h; method in brief: as §1

Structure (SMILES) | Ki [1] | IC50 [2] | IC50 [3] | IC50 [4]
Cc1ccc(S(=O)(=O)NC(=O)[C@@H](NC2=NC(=O)/C(=C/c3ccccc3)S2)C(C)C)cc1 | 3010 nM | 11.9 µg/mL (≈ 26 µM) | 7.46 µg/mL (≈ 16.3 µM) | 18.2 µg/mL (≈ 39.8 µM)
COc1ccccc1/C=C1\SC(N[C@H](C(=O)NS(=O)(=O)c2ccc(C)cc2)C(C)C)=NC1=O | – | 15 µg/mL (≈ 30.8 µM) | 13.5 µg/mL (≈ 27.7 µM) | 20.2 µg/mL (≈ 41.4 µM)
Cc1ccc(S(=O)(=O)NC(=O)[C@H](CC(C)C)NC2=NC(=O)/C(=C/c3ccccc3F)S2)cc1 | – | 15.3 µg/mL (≈ 31.3 µM) | 11.3 µg/mL (≈ 23.1 µM) | 16.4 µg/mL (≈ 33.6 µM)
Cc1ccc(S(=O)(=O)NC(=O)[C@H](Cc2ccccc2)NC2=NC(=O)/C(=C/c3ccc(-c4ccccc4)cc3)S2)cc1 | 310 nM | 16.4 µg/mL (≈ 28.1 µM) | 12.5 µg/mL (≈ 21.6 µM) | 16.6 µg/mL (≈ 28.5 µM)
Cc1cc2c(C(C)C)c(O)c(O)c(C=O)c2c(O)c1-c1c(C)cc2c(C(C)C)c(O)c(O)c(C=O)c2c1O [GOSSYPOL] | 334 nM | 6.71 µg/mL (≈ 12.9 µM) | 5.56 µg/mL (≈ 10.7 µM) | 10.2 µg/mL (≈ 19.6 µM)
Cc1ccc(S(=O)(=O)NC(=O)[C@H](CC(C)C)NC2=NC(=O)/C(=C/c3ccccc3Cl)S2)cc1 | – | 15.6 µg/mL (≈ 30.8 µM) | 8.52 µg/mL (≈ 16.8 µM) | 13.3 µg/mL (≈ 26.4 µM)
Cc1ccc(S(=O)(=O)NC(=O)[C@@H](NC2=NC(=O)/C(=C/c3ccccc3Cl)S2)C(C)C)cc1 | 25 nM | 11.9 µg/mL (≈ 24.1 µM) | 8.8 µg/mL (≈ 17.9 µM) | 21.2 µg/mL (≈ 43.2 µM)
Cc1ccc(S(=O)(=O)NC(=O)[C@H](Cc2ccccc2)NC2=NC(=O)/C(=C/c3ccccc3Cl)S2)cc1 | 20 nM | 16 µg/mL (≈ 29.6 µM) | 12.2 µg/mL (≈ 22.6 µM) | 21 µg/mL (≈ 38.9 µM)
Cc1ccc(S(=O)(=O)NC(=O)[C@H](CC(C)C)NC2=NC(=O)/C(=C/c3cccc(Cl)c3)S2)cc1 | – | 16.8 µg/mL (≈ 33.1 µM) | 13.4 µg/mL (≈ 26.4 µM) | 16.5 µg/mL (≈ 32.6 µM)
Cc1ccc(S(=O)(=O)NC(=O)[C@H](Cc2ccccc2)NC2=NC(=O)/C(=C/c3ccccc3F)S2)cc1 | – | 22.1 µg/mL (≈ 42.1 µM) | 11.9 µg/mL (≈ 22.7 µM) | 18.7 µg/mL (≈ 35.8 µM)
COc1ccc(/C=C2\SC(N[C@H](C(=O)NS(=O)(=O)c3ccc(C)cc3)C(C)C)=NC2=O)cc1 | 672 nM | 20.3 µg/mL (≈ 41.6 µM) | 11.6 µg/mL (≈ 23.8 µM) | 12.8 µg/mL (≈ 26.2 µM)
